Usually inhibition stands for how much of the control response was suppressed. Broadly, the IC50 is the point on the concentration scale where inhibition reaches its midpoint. One may read the inhibition in vivo as the change of the read-out against control, counted positive when it falls. One may read the Tmax as the time at which the peak concentration occurs. As usually defined, the Cmax is the maximum level reached in the sampled fluid or tissue. For orientation: AUC means the area under the concentration-time curve, a measure of exposure. A high value points to high exposure.

Here are results for 21 molecules from ChEMBL document CHEMBL1139358, “Potent and orally bioavailable CCR4 antagonists: Synthesis and structure-activity relationship study of 2-aminoquinazolines” (Bioorg Med Chem, 2009).

Data set [1] addresses T1, C-C chemokine receptor type 4 (Homo sapiens) (UniProt P51679).
T1 sequence (whole entry): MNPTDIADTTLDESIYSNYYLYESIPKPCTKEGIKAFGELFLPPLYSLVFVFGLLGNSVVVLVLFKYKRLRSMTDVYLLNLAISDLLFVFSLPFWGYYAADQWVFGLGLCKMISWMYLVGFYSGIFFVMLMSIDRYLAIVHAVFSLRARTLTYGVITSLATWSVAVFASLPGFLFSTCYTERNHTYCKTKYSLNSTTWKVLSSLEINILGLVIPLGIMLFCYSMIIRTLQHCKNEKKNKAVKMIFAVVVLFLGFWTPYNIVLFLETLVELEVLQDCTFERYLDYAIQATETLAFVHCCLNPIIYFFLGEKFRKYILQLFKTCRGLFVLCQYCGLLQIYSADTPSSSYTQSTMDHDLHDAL
In words: Antagonist activity at human CCR4 receptor expressed in mouse B300-19 cells assessed as CCL22-induced [35S]GTPgammaS binding at 1 uM. Format: functional, cell-based. A digest of the protocol:
(§1)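 B300-19 pre-B cell membranes stably expressing human CCR4 (1 µg protein/well), incubated 1.5 h at 25 °C with 150 pM [35S]GTPγS, 2 µM GDP, 3 nM MDC (CCL22), WGA SPA beads, in HEPES-NaOH pH 7.05, NaCl, MgCl2, BSA buffer. Scintillation counting. Percent inhibition from no-compound and no-CCL22 control wells. Duplicate wells, four test concentrations.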

For data set [2], the target named is T2, C-C chemokine receptor type 4 (Homo sapiens, UniProt P51679).
T2 sequence (P51679 whole entry): T1 sequence (whole entry)
In words: Antagonist activity at human CCR4 receptor expressed in mouse B300-19 cells assessed as CCL22-induced [35S]GTPgammaS binding. Format: functional, cell-based. An outline of the steps:
as §1

The target of data set [3] is T3, C-C chemokine receptor type 4 (Mus musculus) (UniProt P51680).
T3 sequence (whole entry): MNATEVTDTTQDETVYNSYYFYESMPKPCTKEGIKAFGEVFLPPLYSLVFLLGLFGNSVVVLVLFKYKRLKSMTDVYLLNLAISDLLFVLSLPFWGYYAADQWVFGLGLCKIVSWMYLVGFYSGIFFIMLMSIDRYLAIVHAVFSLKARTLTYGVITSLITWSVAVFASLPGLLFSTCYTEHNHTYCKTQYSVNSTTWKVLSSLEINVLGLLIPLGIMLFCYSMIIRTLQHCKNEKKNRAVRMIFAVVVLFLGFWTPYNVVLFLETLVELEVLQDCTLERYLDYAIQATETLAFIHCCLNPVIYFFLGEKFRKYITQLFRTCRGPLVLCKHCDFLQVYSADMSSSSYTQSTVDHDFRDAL
The data set can be described thus: Antagonist activity at mouse CCR4 receptor expressed in mouse B300-19 cells assessed as CCL22-induced chemotaxis at 1 uM. Format: functional, cell-based. A digest of the protocol: (§2)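 Stable CCR4 transfectants of B300-19 cells (human or mouse receptor) at 5 × 10^6 cells/mL in RPMI 1640 with 0.1% BSA, pretreated with test compound. Cells placed above 5-µm polycarbonate filters, with 3 nM human (human CCR4 cells) or 1 nM mouse (mouse CCR4 cells) CCL22 below. Migration for 3 h at 37 °C, 5% CO2. Migrated cells quantified by ATP bioluminescence. Triplicates, four concentrations.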

The target of data set [4] is T1, C-C chemokine receptor type 4 (Homo sapiens). In words: Antagonist activity at human CCR4 receptor expressed in mouse B300-19 cells assessed as CCL22-induced chemotaxis at 1 uM. The data set is classed as functional, cell-based. An outline of the steps: as §2
Data set [5] deals with Mus musculus. The data set can be described thus: Antiinflammatory activity against oxazolone-induced contact hypersensitivity in BALB/c mouse model of acute dermatitis assessed as inhibition of ear swelling at 30 mg/kg, po bid. The data set is classed as functional. A digest of the protocol: (§3)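 Female BALB/c mice, 7 weeks, n = 5, sensitized with 3% oxazolone in ethanol on the shaved abdomen. Challenged on day 6 with 1% oxazolone on the right ear. Ear thickness gauged 20 h after challenge. Twice-daily dosing was given 30 min before and 8 h after challenge. Single doses were given after challenge only (8 h or 12 h). Percent inhibition of swelling calculated against control and vehicle groups.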

Data set [6] concerns Mus musculus. In words: Antiinflammatory activity against oxazolone-induced contact hypersensitivity in BALB/c mouse model of acute dermatitis assessed as inhibition of ear swelling at 30 mg/kg, sc qd. The settings on record: route subcutaneous. The data set is classed as functional. A digest of the protocol: as §3
Data set [7] has as its system Mus musculus. In words: Antiinflammatory activity against oxazolone-induced contact hypersensitivity in BALB/c mouse model of acute dermatitis assessed as inhibition of ear swelling at 100 mg/kg, po bid. Format: functional. A digest of the protocol: as §3
The nature of data set [8]: Antagonist activity at human CCR4 receptor expressed in mouse B300-19 cells assessed as CCL22-induced chemotaxis.
Data set [9] can be described thus: Antagonist activity at mouse CCR4 receptor expressed in mouse B300-19 cells assessed as CCL22-induced chemotaxis.
In data set [10] the test system is Mus musculus. In words: Antiinflammatory activity against oxazolone-induced contact hypersensitivity in BALB/c mouse model of acute dermatitis assessed as inhibition of ear swelling at 10 mg/kg, po qd. The data set is classed as functional. A digest of the protocol: as §3
Data set [11] has as its system Mus musculus. The data set can be described thus: Antiinflammatory activity against oxazolone-induced contact hypersensitivity in BALB/c mouse model of acute dermatitis assessed as inhibition of ear swelling at 100 mg/kg, po qd. Format: functional. A digest of the protocol:
as §3

The nature of data set [12]: Tmax in BALB/c mouse at 30 mg/kg, po administered as single dose. The data set is classed as ADME, organism-based. On the set-up: dose 30 mg/kg, route oral. The settings on record: in vivo.
A short description of data set [13]: Cmax in BALB/c mouse at 30 mg/kg, po administered as single dose. Format: ADME, organism-based. More on the design: dose 30 mg/kg, route oral. The conditions noted are these: in vivo.
The subject of data set [14] is Mus musculus. In words: AUC (0 to 24 hrs) in BALB/c mouse at 30 mg/kg, po administered as single dose. The data set is classed as ADME, organism-based, Plasma. On the set-up: time < 24 hr, dose 30 mg/kg, route oral. The settings on record: in vivo.
Data set [15] in a line: Tmax in BALB/c mouse at 100 mg/kg, po administered as single dose. Format: ADME, organism-based. On the set-up: dose 100 mg/kg, route oral. The conditions noted are these: in vivo.
A short description of data set [16]: Cmax in BALB/c mouse at 100 mg/kg, po administered as single dose. On the set-up: dose 100 mg/kg, route oral. The conditions noted are these: in vivo. The data set is classed as ADME, organism-based.
For data set [17], the system named is Mus musculus. The data set can be described thus: AUC (0 to 24 hrs) in BALB/c mouse at 100 mg/kg, po administered as single dose. The settings on record: in vivo. The data set is classed as ADME, organism-based, Plasma. More on the design: time < 24 hr, dose 100 mg/kg, route oral.
Data set [18] deals with Mus musculus. In words: Antiinflammatory activity against oxazolone-induced contact hypersensitivity in BALB/c mouse model of acute dermatitis assessed as inhibition of ear swelling at 30 mg/kg, po qd. Format: functional. An outline of the steps: as §3
Data set [19] concerns Mus musculus. The data set can be described thus: Antiinflammatory activity against oxazolone-induced contact hypersensitivity in BALB/c mouse model of acute dermatitis assessed as inhibition of ear swelling at 30 mg/kg, sc bid. The settings on record: route subcutaneous. The data set is classed as functional. An outline of the steps: as §3

Each structure is given as a SMILES string.

`COc1cc2nc(N3CCC(N4CCCC(CO)C4)CC3)nc(NC3CCS(=O)(=O)CC3)c2cc1OC` (stereo not given): the inhibition in [1] turned out to be 0%.

As to `COc1cc2nc(N3CCC(N4CCCC(CO)C4)CC3)nc(NS(=O)(=O)c3ccc(Cl)cc3)c2cc1OC` (stereo not given), the inhibition in data set [1] stood at 5%.

As to `COc1cc2nc(N3CCC(N4CCOC(CO)C4)CC3)nc(Nc3ccc(Cl)cc3)c2cc1OC` (stereo not given), in data set [2], the IC50 was 100 nM. Besides, the inhibition in data set [3] was 50%.

Take `COc1cc2nc(N3CCC(N4CCCC(CO)C4)CC3)nc(NCc3ccc(Cl)cc3)c2cc1OC` (stereo not given): the IC50 in data set [2] was 87 nM.

For the molecule `COc1cc2nc(N3CCC(N4CCCC(CO)C4)CC3)nc(NC3CCOCC3)c2cc1OC` (stereo not given), in [1], the inhibition was 4%.

For `COc1cc2nc(N3CCC(N4CCCC(CO)C4)CC3)nc(NCCc3ccc(Cl)cc3)c2cc1OC` (stereo not given), in data set [2], the IC50 was 61 nM. Besides, the inhibition in data set [4] amounted to 43%.

On to `COc1cc2nc(N3CCC(N4CCCCC4)CC3)nc(NC3CCCCCC3)c2cc1OC`, for which, in data set [5], the inhibition in vivo at 30 mg/kg is 2%.

With `COc1cc2nc(N3CCC(N4CCCC4)CC3)nc(NC3CCCCCC3)c2cc1OC`, the inhibition in vivo at 30 mg/kg in data set [6] is 39%. For the same molecule, the inhibition in vivo at 100 mg/kg in data set [7] is 8%. Also, the IC50 in [8] came to 200 nM; in data set [9], 130 nM.

In the case of `COc1cc2nc(N3CCC(N4CCCC(CO)C4)CC3)nc(NC(=O)c3ccc(Cl)cc3)c2cc1OC` (stereo not given), in [1], the inhibition is 11%.

For `COc1cc2nc(N3CCC(N4CCCC(CO)C4)CC3)nc(C(O)c3ccc(Cl)cc3)c2cc1OC` (stereo not given), in data set [1], the inhibition came out at 7%.

Take `COCC1CCCN(C2CCN(c3nc(Nc4ccc(Cl)cc4)c4cc(OC)c(OC)cc4n3)CC2)C1` (stereo not given): the IC50 in data set [2] amounted to 52 nM.

Turning to `COc1cc2nc(N3CCC(N4CCCC(CO)C4)CC3)nc(N3CCc4cc(Cl)ccc43)c2cc1OC` (stereo not given), the inhibition in data set [1] is 40%.

With `COc1cc2nc(N3CCC(N4CCCC(CO)C4)CC3)nc(NC3CCCCCC3)c2cc1OC` (stereo not given), the IC50 in [2] worked out at 30 nM. Further, the inhibition in vivo at 30 mg/kg in data set [5] worked out at 11%.

With `COc1cc2nc(N3CCC(N4CCCC(OC)C4)CC3)nc(Nc3ccc(Cl)cc3)c2cc1OC` (stereo not given), the IC50 in [2] turned out to be 100 nM.

Take `COc1cc2nc(N3CCC(N4CCCC(CO)C4)CC3)nc(-c3ccc(Cl)cc3)c2cc1OC` (stereo not given): the IC50 in [2] is > 1000 nM.

On to `COc1cc2nc(N3CCC(N4CCCC(CO)C4)CC3)nc(Nc3ccc(Cl)cc3)c2cc1OC` (stereo not given), for which the IC50 in [2] was determined as 19 nM. The inhibition in vivo at 30 mg/kg in data set [6] turned out to be 44%; in data set [18], 17%. The inhibition in vivo at 10 mg/kg in [10] was determined as 13%. Further, the inhibition in vivo at 100 mg/kg in [11] worked out at 39%. The Tmax in data set [12] and in data set [15] was 2 h in each case. The results for the Cmax in [13] and in [16] were 139 ng/mL and 262 ng/mL, respectively. For the same molecule, the AUC in data set [14] was 1010 ng·h/mL; in [17] it was 1750 ng·h/mL.

For `COc1cc2nc(N3CCC(N4CCCC(CO)C4)CC3)nc(N(C)CCc3ccc(Cl)cc3)c2cc1OC` (stereo not given), the inhibition in [1] stood at 23%.

Consider `COc1cc2nc(N3CCC(N4CCCC(CO)C4)CC3)nc(C(=O)c3ccc(Cl)cc3)c2cc1OC` (stereo not given), for which the inhibition in data set [1] came out at 42%.

With `COc1cc2nc(N3CCC(N4CCCC4)CC3)nc(Nc3ccc(Cl)cc3)c2cc1OC`, the inhibition in vivo at 30 mg/kg in data set [5] was determined as 2%; in [19], 43%. In addition, the figures for the IC50 in data set [8] and in [9] were 110 nM and 130 nM, respectively.

As to `COc1cc2nc(N3CCC(N4CCCC(CO)C4)CC3)nc(NCCCc3ccc(Cl)cc3)c2cc1OC` (stereo not given), the concentration for half-maximal inhibition (IC50) in data set [2] is 180 nM.

As for `COc1cc2nc(N3CCC(N4CCCC(O)C4)CC3)nc(Nc3ccc(Cl)cc3)c2cc1OC` (stereo not given), in [2], the IC50 came out at 48 nM.
